Reference: ChEMBL document CHEMBL2311485, “Chemical and microbial semi-synthesis of tetrahydroprotoberberines as inhibitors on tissue factor procoagulant activity” (Bioorg Med Chem, 2013)

Molecular target: Tissue factor (Homo sapiens, UniProt P13726)
Assay: Inhibition of tissue factor procoagulant activity in LPS-stimulated human THP1 cells preincubated for 1 hr before LPS addition measured after 5 hrs
Type: cell-based, THP-1
Outline: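 THP-1 cells grown in RPMI-1640 with 10% heat-inactivated FCS, 37 °C, 5% CO2. Cells at 1 × 10⁶/mL pretreated 1 h with compound or 0.1% DMSO vehicle, then given 500 ng/mL LPS for 5 h. Cells were pelleted, resuspended, frozen/thawed three times, and the lysate incubated with prothrombin complex plus CaCl₂ (pH 7.3) 15 min at 37 °C. Factor Xa chromogenic substrate (0.5 mM) with EDTA was added and A405 read.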

Sequence of Tissue factor (P13726 whole entry): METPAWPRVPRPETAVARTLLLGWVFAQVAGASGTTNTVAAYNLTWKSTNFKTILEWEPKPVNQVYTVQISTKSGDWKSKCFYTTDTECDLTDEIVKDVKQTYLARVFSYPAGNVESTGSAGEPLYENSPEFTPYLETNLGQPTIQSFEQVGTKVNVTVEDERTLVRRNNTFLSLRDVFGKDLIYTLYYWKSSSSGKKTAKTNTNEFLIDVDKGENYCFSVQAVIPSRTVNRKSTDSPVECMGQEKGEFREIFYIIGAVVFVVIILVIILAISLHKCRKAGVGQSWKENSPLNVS

Question: With `COc1cc2c(cc1O)[C@@H]1Cc3ccc(O)c(OC)c3CN1CC2` [STEPHOLIDINE] as the compound, how does the IC50 read?
Answer: The IC50 was 105 nM.
